Among the data in ChEMBL document CHEMBL2046357, “Inhibitors of Dengue virus and West Nile virus proteases based on the aminobenzamide scaffold” (Bioorg Med Chem, 2012) are inhibition and IC50 values, retold here.

The structures appear in SMILES notation. pIC50: −log10 of the molar value. Active and inactive are the calls of the source. The rule behind the calls is not given here.

Test [1] relates to dengue virus type 2. In words: Inhibition of Dengue virus 2 NS2B-NS3 protease expressed in Escherichia coli Top10F' at 10 uM pre-incubated for 15 mins before addition of Bz-NIe-Lys-Arg-Arg-AMC substrate by spectrofluorometry. A digest of the protocol: (§1)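 Enzyme (DENV2 protease 25 nM; WNV protease 28 nM) pre-incubated with compound for 15 min at room temperature in 200 mM Tris·HCl pH 9.5, 30% glycerol, with 1% v/v DMSO final. Reaction started with 5 μM substrate. Fluorescence (ex 380/em 460 nm) followed every 90 s for up to 30 min at 37 °C. Percent inhibition calculated against no-compound fluorescence. Aprotinin and DMSO served as controls. Triplicates, averaged.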

Test [2] concerns dengue virus type 2. In words: Inhibition of Dengue virus 2 NS2B-NS3 protease expressed in Escherichia coli Top10F' at 25 uM pre-incubated for 15 mins before addition of Bz-NIe-Lys-Arg-Arg-AMC substrate by spectrofluorometry. The procedure, abridged: as §1
In test [3] the test system is West Nile virus. In words: Inhibition of West Nile virus NS2B-NS3 protease expressed in Escherichia coli Top10F' at 10 uM pre-incubated for 15 mins before addition of Bz-NIe-Lys-Arg-Arg-AMC substrate by spectrofluorometry. A digest of the protocol: as §1
Test [4] relates to West Nile virus. In words: Inhibition of West Nile virus NS2B-NS3 protease expressed in Escherichia coli Top10F' at 25 uM pre-incubated for 15 mins before addition of Bz-NIe-Lys-Arg-Arg-AMC substrate by spectrofluorometry. The procedure, abridged:
as §1

For test [5], the system named is West Nile virus. In words: Competitive inhibition of West Nile virus NS2B-NS3 protease expressed in Escherichia coli Top10F' at 1 to 5 uM uM assessed as reduction in kcat/Km of substrate pre-incubated for 15 mins before addition of Bz-NIe-Lys-Arg-Arg-AMC substrate by spectrofluorometry. The procedure, abridged: (§2)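 Inhibitor fixed at 0, 1.0, 3.0 or 5.0 μM; substrate varied 0–50 μM. Initial cleavage rates used to derive apparent Km and kcat. Ki taken from secondary plot of Km,app against inhibitor concentration. Duplicates, repeated three times.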

Test [6] relates to West Nile virus. Description: Competitive inhibition of West Nile virus NS2B-NS3 protease expressed in Escherichia coli Top10F' at 1 to 5 uM uM assessed as increase in Km of substrate pre-incubated for 15 mins before addition of Bz-NIe-Lys-Arg-Arg-AMC substrate by spectrofluorometry. A digest of the protocol:
as §2

Test [7] is described as follows: Inhibition of Dengue virus 2 NS2B-NS3 protease expressed in Escherichia coli Top10F' pre-incubated for 15 mins before addition of Bz-NIe-Lys-Arg-Arg-AMC substrate by spectrofluorometry. More on the design: species or system dengue virus type 2. The procedure, abridged:
(§3)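 Protease (DENV2 25 nM; WNV 28 nM) pre-incubated with compound for 15 min at room temperature in 200 mM Tris·HCl pH 9.5 with 30% glycerol. Then 5 μM substrate added, and fluorescence (ex 380/em 460 nm) read at 37 °C for up to 30 min.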

The nature of test [8]: Inhibition of West Nile virus NS2B-NS3 protease expressed in Escherichia coli Top10F' pre-incubated for 15 mins before addition of Bz-NIe-Lys-Arg-Arg-AMC substrate by spectrofluorometry. The procedure, abridged: as §3
The mark [9] stands for this setting: 25 uM, in the assay text read “at 25 uM” for “at 10 uM”.

In general, inhibition refers to the change of the read-out against control, counted positive when it falls. With `O=C(NCc1cn(Cc2ccc(F)cc2)nn1)Nc1ccc(C(=O)Nc2ccccc2)cc1`, the inhibition result with dengue virus type 2 [1], with dengue virus type 2 [2], in the test on West Nile virus [3] (setting [9]) and in the test with West Nile virus [4] was “inactive” in each case.
Regarding `O=C(NCc1cn(Cc2ccccc2)nn1)Nc1ccc(C(=O)NCCN2CCOCC2)cc1`, the inhibition result in the test with dengue virus type 2 [1], in the test on dengue virus type 2 [2], with West Nile virus [3] (setting [9]) and in the test with West Nile virus [4] was “inactive” each time.
Turning to `O=C(NCc1cn(Cc2ccccc2)nn1)Nc1ccc(C(=O)NCc2ccco2)cc1`, the inhibition entry with dengue virus type 2 [1], with dengue virus type 2 [2], in the test with West Nile virus [3] (setting [9]) and in the test with West Nile virus [4] was “inactive” throughout.
Take `O=C(NCc1cn(Cc2ccccc2)nn1)Nc1ccc(C(=O)Nc2ccc(Oc3ccccc3)cc2)cc1`: the inhibition with dengue virus type 2 [1] was determined as 39.4%; in the test with dengue virus type 2 [2], 52.5%; in the test on West Nile virus [3] (10 uM), 46.5%; in the test with West Nile virus [4], 58%.
In the case of `O=C(NCc1cn(Cc2ccccc2)nn1)Nc1cccc(C(=O)NCc2ccccc2)c1`, the inhibition result in the test with dengue virus type 2 [1], in the test with dengue virus type 2 [2], in the test with West Nile virus [3] (setting [9]) and in the test with West Nile virus [4] was “inactive” in each case.
As to `O=C(NCc1cn(Cc2ccc(F)cc2)nn1)Nc1ccc(C(=O)NCc2ccco2)cc1`, the inhibition entry in the test with dengue virus type 2 [1], in the test on dengue virus type 2 [2], with West Nile virus [3] (setting [9]) and with West Nile virus [4] was “inactive” throughout.
As for `O=C(NCc1cn(Cc2ccccc2)nn1)Nc1cccc(C(=O)Nc2cccc(Oc3ccccc3)c2)c1`, the inhibition entry in the test on dengue virus type 2 [1], in the test on dengue virus type 2 [2], in the test with West Nile virus [3] (setting [9]) and in the test on West Nile virus [4] was “inactive” in each case.
As to `O=C(NCc1cn(CSc2ccccc2)nn1)Nc1cccc(C(=O)NCc2ccccc2)c1`, the inhibition result in the test on dengue virus type 2 [1], in the test with dengue virus type 2 [2], in the test on West Nile virus [3] (setting [9]) and with West Nile virus [4] was “inactive” in each case.
As to `O=C(NCc1cn(Cc2ccccc2)nn1)Nc1cccc(C(=O)NCCc2ccccc2)c1`, the inhibition result in the test on dengue virus type 2 [1], in the test on dengue virus type 2 [2], with West Nile virus [3] (setting [9]) and in the test on West Nile virus [4] was “inactive” in each case.
In the case of `O=C(NCc1cn(Cc2ccccc2)nn1)Nc1ccc(C(=O)NCc2ccccc2)cc1`, the inhibition result in the test on dengue virus type 2 [1], in the test with dengue virus type 2 [2], with West Nile virus [3] (setting [9]) and with West Nile virus [4] was “inactive” each time.
As for `O=C(NCc1cn(Cc2ccc(F)cc2)nn1)Nc1ccc(C(=O)Nc2cccc(Oc3ccccc3)c2)cc1`, the inhibition is 41.1% in the test on dengue virus type 2 [1], 57% in the test with dengue virus type 2 [2], 44.5% with West Nile virus [3] (10 uM) and 60.9% in the test on West Nile virus [4].
In the case of `O=C(NCc1cn(Cc2ccc(F)cc2)nn1)Nc1ccc(C(=O)NCCN2CCOCC2)cc1`, the inhibition result in the test with dengue virus type 2 [1], with dengue virus type 2 [2], in the test with West Nile virus [3] (setting [9]) and with West Nile virus [4] was “inactive” each time.
With `O=C(NCc1cn(Cc2ccccc2)nn1)Nc1ccc(C(=O)Nc2ccccc2)cc1`, the inhibition result with dengue virus type 2 [1], in the test on dengue virus type 2 [2], with West Nile virus [3] (setting [9]) and with West Nile virus [4] was “inactive” each time.
As a reminder, the pIC50 is −log10 of the IC50, conventionally taken in molar units. Consider `O=C(NCc1cn(Cc2ccc(F)cc2)nn1)Nc1ccc(C(=O)Nc2ccc(Oc3ccccc3)cc2)cc1`, for which the inhibition with dengue virus type 2 [1] was found to be 55.3%; in the test on dengue virus type 2 [2] it was 76%; in the test on West Nile virus [3] (10 uM), 58.8%; in the test with West Nile virus [4], 82.3%. The inhibition entry in the test with West Nile virus [5] and in the test on West Nile virus [6] was “Active” each time. In addition, the negative logarithm of the IC50 (pIC50) in test [7] is 5.17; in test [8] it was 5.26.
Regarding `O=C(NCc1cn(CSc2ccccc2)nn1)Nc1ccc(C(=O)Nc2ccccc2)cc1`, the inhibition result with dengue virus type 2 [1], in the test on dengue virus type 2 [2], in the test on West Nile virus [3] (setting [9]) and with West Nile virus [4] was “inactive” throughout.
On to `O=C(NCc1cn(CSc2ccccc2)nn1)Nc1cccc(C(=O)Nc2cccc(Oc3ccccc3)c2)c1`, for which the inhibition with dengue virus type 2 [1] came to 40.3%; with dengue virus type 2 [2] it was 58.2%; in the test with West Nile virus [3] (10 uM), 49.3%; in the test on West Nile virus [4], 60.3%.
`O=C(NCc1cn(CSc2ccccc2)nn1)Nc1ccc(C(=O)Nc2ccc(Oc3ccccc3)cc2)cc1`: the inhibition entry in the test on dengue virus type 2 [1], with dengue virus type 2 [2], with West Nile virus [3] (setting [9]) and in the test on West Nile virus [4] was “inactive” each time.
Turning to `O=C(NCc1cn(CSc2ccccc2)nn1)Nc1ccc(C(=O)NCc2ccco2)cc1`, the inhibition result in the test with dengue virus type 2 [1], in the test with dengue virus type 2 [2], in the test on West Nile virus [3] (setting [9]) and in the test on West Nile virus [4] was “inactive” each time.
Turning to `O=C(NCc1cn(CSc2ccccc2)nn1)Nc1cccc(C(=O)NCCc2ccccc2)c1`, the inhibition entry in the test with dengue virus type 2 [1], in the test with dengue virus type 2 [2], in the test with West Nile virus [3] (setting [9]) and with West Nile virus [4] was “inactive” throughout.
In the case of `O=C(NCc1cn(CSc2ccccc2)nn1)Nc1ccc(C(=O)NCCN2CCOCC2)cc1`, the inhibition result with dengue virus type 2 [1], in the test with dengue virus type 2 [2], in the test on West Nile virus [3] (setting [9]) and in the test on West Nile virus [4] was “inactive” throughout.
As to `O=C(NCc1cn(Cc2ccccc2)nn1)Nc1ccc(C(=O)Nc2cccc(Oc3ccccc3)c2)cc1`, the inhibition result with dengue virus type 2 [1], with dengue virus type 2 [2], in the test with West Nile virus [3] (setting [9]) and with West Nile virus [4] was “inactive” in each case.
Regarding `O=C(NCc1cn(CSc2ccccc2)nn1)Nc1ccc(C(=O)NCCc2ccccc2)cc1`, the inhibition result in the test with dengue virus type 2 [1], in the test with dengue virus type 2 [2], with West Nile virus [3] (setting [9]) and with West Nile virus [4] was “inactive” each time.
On to `O=C(NCc1cn(Cc2ccc(F)cc2)nn1)Nc1ccc(C(=O)NCc2ccccc2)cc1`, for which the inhibition entry in the test with dengue virus type 2 [1], with dengue virus type 2 [2], in the test with West Nile virus [3] (setting [9]) and in the test on West Nile virus [4] was “inactive” in each case.
Turning to `O=C(NCc1cn(CSc2ccccc2)nn1)Nc1ccc(C(=O)NCc2ccccc2)cc1`, the inhibition result in the test with dengue virus type 2 [1], in the test on dengue virus type 2 [2], in the test on West Nile virus [3] (setting [9]) and in the test on West Nile virus [4] was “inactive” throughout.
Turning to `O=C(NCc1cn(Cc2ccc(F)cc2)nn1)Nc1ccc(C(=O)NCCc2ccccc2)cc1`, the inhibition result in the test on dengue virus type 2 [1], in the test with dengue virus type 2 [2], in the test on West Nile virus [3] (setting [9]) and in the test on West Nile virus [4] was “inactive” throughout.
In the case of `O=C(NCc1cn(Cc2ccccc2)nn1)Nc1ccc(C(=O)NCCc2ccccc2)cc1`, the inhibition entry in the test with dengue virus type 2 [1], in the test with dengue virus type 2 [2], in the test with West Nile virus [3] (setting [9]) and with West Nile virus [4] was “inactive” each time.
